Laboratory results from ChEMBL document CHEMBL1125679, “Novel caffeic acid derivatives: extremely potent inhibitors of 12-lipoxygenase” (J Med Chem, 1991).

Experiments:
[1] = target: T1, Polyunsaturated fatty acid lipoxygenase ALOX15B (Rattus norvegicus, UniProt Q8K4F2); experiment: Inhibitory activity against 15-lipoxygenase in rat polymorphonuclear leukocytes; assay type: cell-based
T1 sequence (Q8K4F2 whole entry): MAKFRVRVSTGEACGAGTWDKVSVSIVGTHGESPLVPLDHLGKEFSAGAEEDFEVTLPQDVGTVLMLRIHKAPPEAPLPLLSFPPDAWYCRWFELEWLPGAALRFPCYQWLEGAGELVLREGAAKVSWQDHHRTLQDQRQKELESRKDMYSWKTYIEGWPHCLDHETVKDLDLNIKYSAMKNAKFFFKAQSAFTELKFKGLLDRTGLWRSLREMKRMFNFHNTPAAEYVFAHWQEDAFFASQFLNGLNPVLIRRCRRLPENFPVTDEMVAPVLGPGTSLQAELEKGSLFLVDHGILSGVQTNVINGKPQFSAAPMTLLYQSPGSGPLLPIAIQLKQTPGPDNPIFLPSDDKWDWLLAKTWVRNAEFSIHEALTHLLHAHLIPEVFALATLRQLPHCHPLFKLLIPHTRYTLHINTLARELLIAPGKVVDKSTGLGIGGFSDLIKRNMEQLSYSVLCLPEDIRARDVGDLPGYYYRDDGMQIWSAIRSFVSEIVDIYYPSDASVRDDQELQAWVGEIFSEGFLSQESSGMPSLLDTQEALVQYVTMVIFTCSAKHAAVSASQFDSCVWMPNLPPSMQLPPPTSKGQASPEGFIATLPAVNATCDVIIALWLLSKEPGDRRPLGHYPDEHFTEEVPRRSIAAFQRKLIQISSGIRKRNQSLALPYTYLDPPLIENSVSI
Summary of the method: (§1)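 Heparinized rat blood; PMNLs isolated by Ficoll/Hypaque gradient and hypotonic hemolysis, washed thrice in Hanks' solution, resuspended at 2 × 10^7 cells/mL in 1/15 M phosphate buffer pH 8.2 (>94% neutrophils, <1% platelets). Cells sonicated at 4 °C, given 1 mM CaCl2, incubated with [14C]arachidonic acid (0.2 µCi) 20 min at 37 °C; stopped by HCl acidification to pH 3.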

[2] = target: 12-lipoxygenase (Rattus norvegicus, UniProt F1LQ70); experiment: Inhibitory activity against 12-lipoxygenase in rat platelet rich plasma; assay type: cell-free
Chain of 12-lipoxygenase (F1LQ70 whole entry, looked up): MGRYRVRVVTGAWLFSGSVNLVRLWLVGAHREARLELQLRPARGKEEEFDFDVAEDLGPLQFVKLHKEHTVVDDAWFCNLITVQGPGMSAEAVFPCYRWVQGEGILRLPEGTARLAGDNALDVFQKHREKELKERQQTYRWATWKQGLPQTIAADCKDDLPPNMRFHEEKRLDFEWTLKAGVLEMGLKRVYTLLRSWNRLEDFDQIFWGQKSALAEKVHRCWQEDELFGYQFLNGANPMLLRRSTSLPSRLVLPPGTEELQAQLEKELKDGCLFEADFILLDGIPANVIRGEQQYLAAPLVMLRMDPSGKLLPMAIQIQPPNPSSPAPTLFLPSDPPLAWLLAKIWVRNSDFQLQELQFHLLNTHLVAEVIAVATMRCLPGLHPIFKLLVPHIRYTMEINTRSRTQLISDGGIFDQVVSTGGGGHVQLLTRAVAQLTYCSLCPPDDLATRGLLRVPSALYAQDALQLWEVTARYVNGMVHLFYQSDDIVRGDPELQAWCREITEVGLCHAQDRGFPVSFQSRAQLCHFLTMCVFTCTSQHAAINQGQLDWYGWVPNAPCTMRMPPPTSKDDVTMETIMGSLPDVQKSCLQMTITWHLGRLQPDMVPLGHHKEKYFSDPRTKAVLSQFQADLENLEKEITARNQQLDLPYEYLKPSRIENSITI

[3] = target: T2, Polyunsaturated fatty acid 5-lipoxygenase (Rattus norvegicus, UniProt P12527); experiment: Inhibitory activity against 5-lipoxygenase in rat polymorphonuclear leukocytes; assay type: cell-based; summary of the method: as §1
T2 sequence (P12527 whole entry): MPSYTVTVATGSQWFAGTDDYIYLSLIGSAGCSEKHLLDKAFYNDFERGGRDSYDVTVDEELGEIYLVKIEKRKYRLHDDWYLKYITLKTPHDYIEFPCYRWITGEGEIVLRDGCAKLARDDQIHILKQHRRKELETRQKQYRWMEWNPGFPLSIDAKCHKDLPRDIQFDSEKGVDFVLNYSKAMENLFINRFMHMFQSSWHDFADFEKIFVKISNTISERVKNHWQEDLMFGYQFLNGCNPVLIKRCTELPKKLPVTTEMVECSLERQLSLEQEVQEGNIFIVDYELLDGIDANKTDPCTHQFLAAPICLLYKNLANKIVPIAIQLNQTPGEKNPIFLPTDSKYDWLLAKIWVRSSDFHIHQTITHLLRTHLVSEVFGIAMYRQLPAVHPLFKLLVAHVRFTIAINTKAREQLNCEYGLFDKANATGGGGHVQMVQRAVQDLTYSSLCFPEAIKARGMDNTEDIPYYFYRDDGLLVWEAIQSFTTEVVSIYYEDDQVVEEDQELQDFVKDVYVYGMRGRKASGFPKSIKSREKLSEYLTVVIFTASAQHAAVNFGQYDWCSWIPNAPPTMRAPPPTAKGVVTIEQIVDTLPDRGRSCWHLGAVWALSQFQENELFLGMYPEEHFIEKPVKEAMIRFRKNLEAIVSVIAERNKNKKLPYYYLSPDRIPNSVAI

Structure (SMILES) | IC50 [1] | IC50 [2] | IC50 [3]
N#C/C(=C\c1ccc(O)c(O)c1)C(=O)OCCCc1ccccc1 | 1400 nM | 53 nM | 160 nM
N#C/C(=C\c1ccc(O)c(O)c1)C(=O)OCCCCCCCCn1ccnc1 | > 10000 nM | 180 nM | > 10000 nM
N#C/C(=C\c1ccc(O)c(O)c1)C(=O)OCCCc1cccnc1 | 3930 nM | 470 nM | > 10000 nM
N#C/C(=C\c1ccc(O)c(O)c1)C(=O)OCCc1cccs1 | 500 nM | 13 nM | 90 nM
N#C/C(=C\c1ccc(O)c(O)c1)C(=O)OC/C=C/c1ccccc1 | 3330 nM | 63 nM | 1890 nM
N#C/C(=C\c1ccc(O)c(O)c1)C(=O)OCCc1ccccc1 | 430 nM | 51 nM | 160 nM
COc1ccccc1CCOC(=O)/C(C#N)=C/c1ccc(O)c(O)c1 | 1620 nM | 64 nM | 140 nM
CCOC(=O)/C(C#N)=C/c1ccc(O)c(O)c1 | 330 nM | 33 nM | > 10000 nM
N#C/C(=C\c1ccc(O)c(O)c1)C(=O)OCCCCc1ccccc1 | 3590 nM | 470 nM | 220 nM
O=c1cc(-c2ccccc2)oc2cc(O)c(O)c(O)c12 [BAICALEIN] | 260 nM | 15 nM | –
